Measurements as given in ChEMBL document CHEMBL2029267, “Rapid assembly of a library of lipophilic iminosugars via the thiol-ene reaction yields promising pharmacological chaperones for the treatment of Gaucher disease” (J Med Chem, 2012).
Numbering of substitutions follows the chain as printed. Activity calls are given as the source filed them. No cut-off for these calls is given here.

Tests used:
[1] = target: Lysosomal alpha-glucosidase (Homo sapiens) (UniProt P10253); assay: Inhibition of human lysosomal alpha-glucosidase using 4-methylumbelliferyl alpha-D-glucopyranoside as substrate at 200 uM by fluorimetric analysis
How it was run: (§1)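 Enzyme source was a lysosomal-enzyme-enriched ConA-bound human placental fraction, run in 100 mM citrate–phosphate pH 4.5 with 0.025% human serum albumin at 37 °C. Compound was tested at 200 μM in triplicate. An equal volume of 4-MU substrate was added: α-Glc 3.0 mM (α-glucosidase), α-Gal 1.0 mM (α-galactosidase), β-Gal 0.5 mM (β-galactosidase). Reactions were stopped with 4-fold excess 100 mM aminomethylpropanol and fluorescence read at 365/460 nm.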

[2] = tested on: T1, Lysosomal acid glucosylceramidase (Homo sapiens), P04062 [N409S]; assay: Activation of intracellular glucocerebrosidase p.N370S mutant in gaucher patient fibroblast using 4-methylumbelliferyl beta-D-glucopyranoside as substrate relative to control
T1 sequence (whole entry): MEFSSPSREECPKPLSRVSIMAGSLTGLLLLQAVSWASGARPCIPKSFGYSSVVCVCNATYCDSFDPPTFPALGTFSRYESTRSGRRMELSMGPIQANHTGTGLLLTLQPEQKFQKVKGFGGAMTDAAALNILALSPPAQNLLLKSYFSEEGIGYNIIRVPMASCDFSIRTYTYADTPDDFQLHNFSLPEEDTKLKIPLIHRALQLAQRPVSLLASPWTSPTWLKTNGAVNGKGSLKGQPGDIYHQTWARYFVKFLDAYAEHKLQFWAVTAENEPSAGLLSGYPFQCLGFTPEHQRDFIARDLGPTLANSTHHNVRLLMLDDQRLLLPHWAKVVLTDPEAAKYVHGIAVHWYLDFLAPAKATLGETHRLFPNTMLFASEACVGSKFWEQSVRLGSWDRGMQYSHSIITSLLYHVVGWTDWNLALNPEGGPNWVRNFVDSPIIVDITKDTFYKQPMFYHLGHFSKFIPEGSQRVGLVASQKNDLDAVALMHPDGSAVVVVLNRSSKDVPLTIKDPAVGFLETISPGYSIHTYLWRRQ

[3] = tested on: T1, Lysosomal acid glucosylceramidase (Homo sapiens), P04062 [N409S]; assay: Activation of intracellular glucocerebrosidase p.N370S mutant in gaucher patient fibroblast using 4-methylumbelliferyl beta-D-glucopyranoside as substrate assessed as concentration at which 50% of maximum increase in activity
[4] = Cytotoxicity against gaucher patient fibroblast assessed as decrease in cell viability at 100 uM after 5 days by alamar blue assay; format: cell-based; conditions: human, 120 h
How it was run: (§2)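 Viability of GD patient fibroblasts grown with compound at 10, 33 and 100 μM was read by a resazurin-based spectrophotometric assay.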

Homo sapiens [5] = species on record: Homo sapiens; assay: Inhibition of human lysosomal alpha-galactosidase using 4-methylumbelliferyl alpha-D-galactopyranoside as substrate at 200 uM by fluorimetric analysis; how it was run: as §1
[6] = target: T2, Beta-galactosidase (Homo sapiens) (UniProt P16278); assay: Inhibition of human lysosomal beta-galactosidase using 4-methylumbelliferyl beta-Dgalactopyranoside as substrate at 200 uM by fluorimetric analysis; how it was run: as §1
T2 sequence (whole entry): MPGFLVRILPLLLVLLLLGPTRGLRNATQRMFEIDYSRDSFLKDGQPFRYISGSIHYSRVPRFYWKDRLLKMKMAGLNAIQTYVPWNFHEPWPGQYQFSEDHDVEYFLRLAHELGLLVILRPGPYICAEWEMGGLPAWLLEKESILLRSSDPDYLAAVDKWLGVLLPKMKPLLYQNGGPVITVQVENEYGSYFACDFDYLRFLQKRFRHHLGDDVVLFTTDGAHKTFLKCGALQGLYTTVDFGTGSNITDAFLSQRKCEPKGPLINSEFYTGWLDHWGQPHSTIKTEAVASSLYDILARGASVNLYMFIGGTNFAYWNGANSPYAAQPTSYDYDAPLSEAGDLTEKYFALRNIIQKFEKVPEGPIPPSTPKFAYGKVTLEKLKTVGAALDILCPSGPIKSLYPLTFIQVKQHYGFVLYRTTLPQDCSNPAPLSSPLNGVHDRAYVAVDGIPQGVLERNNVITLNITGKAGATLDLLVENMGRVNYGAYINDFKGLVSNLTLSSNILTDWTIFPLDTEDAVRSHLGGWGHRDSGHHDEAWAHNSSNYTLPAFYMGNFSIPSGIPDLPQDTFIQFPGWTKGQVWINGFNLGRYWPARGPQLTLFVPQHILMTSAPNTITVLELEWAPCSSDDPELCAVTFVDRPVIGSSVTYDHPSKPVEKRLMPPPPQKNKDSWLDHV

[7] = target: T3, Lysosomal acid glucosylceramidase (Homo sapiens, UniProt P04062); assay: Competitive inhibition of wild type human glucocerebrosidase using 4-methylumbelliferyl beta-D-glucopyranoside as substrate after 15 mins by Dixon and Line-Weaver Burk plot analysis […]
T3 sequence (P04062 whole entry): T1 sequence (whole entry) with S409N

Homo sapiens [8] = species on record: Homo sapiens; assay: Activation of intracellular glucocerebrosidase p.L444P mutant in gaucher patient fibroblast using 4-methylumbelliferyl beta-D-glucopyranoside as substrate relative to control
[9] = target: T4, Lysosomal acid glucosylceramidase (Homo sapiens) (UniProt P04062); assay: Thermal denaturation of human glucocerebrosidase by differential scanning fluorimetry assessed as change in melting temperature at 100 uM and pH 7
T4 sequence (whole entry): T1 sequence (whole entry) with S409N

Homo sapiens [10] = species on record: Homo sapiens; assay: Activation of intracellular glucocerebrosidase p.L444P mutant in gaucher patient fibroblast using 4-methylumbelliferyl beta-D-glucopyranoside as substrate assessed as concentration at which 50% of maximum increase in activity
Homo sapiens [11] = species on record: Homo sapiens; assay: Activation of beta-N-acetyl hexosaminidase in gaucher patient fibroblast using 4-methylumbelliferyl N-acetyl-beta-D-glucosaminide as substrate
How it was run: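 Patient fibroblasts (GD, homozygous mutant GBA) grown in α-MEM with 10% FCS at 37 °C, CO2, with compound for 5 days. Lysates prepared in pH 5.5 citrate–phosphate with Triton X-100 and taurocholate. Lysosomal β-N-acetyl hexosaminidase activity read with fluorogenic 4-MU N-acetyl-β-D-glucosaminide at each compound concentration.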

[12] = Cytotoxicity against gaucher patient fibroblast assessed as decrease in cell viability at 10 uM after 5 days by alamar blue assay; format: cell-based; conditions: human, 120 h; how it was run: as §2
[13] = target: T5, Cytosolic beta-glucosidase (Homo sapiens, UniProt Q9H227); assay: Inhibition of human cytosolic beta-glucosidase using 4-methylumbelliferyl beta-D-glucopyranoside as substrate after 15 mins by fluorimetric analysis
T5 sequence (Q9H227 whole entry): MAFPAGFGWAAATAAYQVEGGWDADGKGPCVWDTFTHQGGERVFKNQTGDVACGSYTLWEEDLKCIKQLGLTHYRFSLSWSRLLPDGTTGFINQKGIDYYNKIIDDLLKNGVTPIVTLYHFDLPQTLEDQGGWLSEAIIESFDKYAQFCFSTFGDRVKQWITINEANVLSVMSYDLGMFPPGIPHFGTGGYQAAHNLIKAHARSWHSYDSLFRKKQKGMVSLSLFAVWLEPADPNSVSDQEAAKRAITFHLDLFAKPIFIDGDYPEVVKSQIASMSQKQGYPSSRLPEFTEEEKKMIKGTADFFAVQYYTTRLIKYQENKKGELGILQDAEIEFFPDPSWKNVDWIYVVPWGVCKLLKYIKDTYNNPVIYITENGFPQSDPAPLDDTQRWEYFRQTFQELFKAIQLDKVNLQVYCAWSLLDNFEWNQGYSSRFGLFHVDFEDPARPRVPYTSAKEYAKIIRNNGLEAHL
How it was run: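 Purified human cytosolic neutral β-glucosidase was preincubated 15 min at room temperature with a 3-fold compound dilution series. An equal volume of 10 mM 4-MU β-D-glucoside in 100 mM citrate–phosphate pH 7.0 was added, then incubated 30 min at 37 °C. The reaction was stopped with 4-fold excess 100 mM 2-amino-2-methylpropanol and read at ex 365/em 460 nm. IC50 came from nonlinear fitting.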

inhibition [1] | fold change (FC) [2] | Activity [3] [nM] | inhibition (Homo sapiens [5]) | inhibition [6] | Ki [7] [nM] | fold change (FC) (Homo sapiens [8]) | deltaTm [9] [K] | Activity (Homo sapiens [10]) [nM] | inhibition (Homo sapiens [11]) | IC50 [13] [nM] | SMILES | Activity [4] | Activity [12]
inactive | 2.1 | 2.7 | inactive | inactive | 1.8 | 1.3 | 15 | 0.6 |  |  | CCCCCCSCC[C@H]1NC[C@@H](O)[C@H](O)[C@H]1O.Cl | Toxic | 
inactive | 1.6 | 1 | inactive | inactive | 0.4 | 1.2 | 20 | 0.6 | Active | 2000 | CCCCCCCCSCC[C@H]1NC[C@@H](O)[C@H](O)[C@H]1O.Cl |  | Toxic
